Experiment [1] has as its target cAMP and cAMP-inhibited cGMP 3',5'-cyclic phosphodiesterase 10A (Homo sapiens, UniProt Q9Y233). As to the kind of experiment: Inhibition of recombinant human PDE10A assessed as reduction of [3H]-cAMP hydrolysis preincubated for 5 mins followed by [3H]-cAMP addition measured after 20 mins by scintillation proximity assay. The method, boiled down:
(§1)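 Recombinant human PDE with [3H]cAMP scintillation proximity assay. Enzyme used at a level within the linear range. Inhibitor (DMSO serial dilutions) plus enzyme held 5 min on ice, then [3H]cAMP added at 1/3 Km (1.48 kBq/mL), 20 min on ice (~30% turnover). Stopped with yttrium silicate SPA beads; settled 1.5 h at rt and counted. IC50 from one-site nonlinear fit, at least two independent runs, ± SD.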
On the technique in general: Scintillation proximity formats need no separation of bound from free tracer.

The target in experiment [2] is cGMP-inhibited 3',5'-cyclic phosphodiesterase 3A (Homo sapiens, UniProt Q14432). As to the kind of experiment: Inhibition of recombinant human PDE3A assessed as reduction of [3H]-cAMP hydrolysis preincubated for 5 mins followed by [3H]-cAMP addition measured after 20 mins by scintillation proximity assay. The method, boiled down: as §1
The target in experiment [3] is cGMP-inhibited 3',5'-cyclic phosphodiesterase 3B (Homo sapiens, UniProt Q13370). As to the kind of experiment: Inhibition of recombinant human PDE3B assessed as reduction of [3H]-cAMP hydrolysis preincubated for 5 mins followed by [3H]-cAMP addition measured after 20 mins by scintillation proximity assay. The method, boiled down:
as §1

Experiment [4] addresses 3',5'-cyclic-AMP phosphodiesterase 4A (Homo sapiens, UniProt P27815). As to the kind of experiment: Inhibition of recombinant human PDE4A assessed as reduction of [3H]-cAMP hydrolysis preincubated for 5 mins followed by [3H]-cAMP addition measured after 20 mins by scintillation proximity assay. The method, boiled down: as §1
The target in experiment [5] is 3',5'-cyclic-AMP phosphodiesterase 4B (Homo sapiens, UniProt Q07343). The experiment can be described thus: Inhibition of recombinant human PDE4B assessed as reduction of [3H]-cAMP hydrolysis preincubated for 5 mins followed by [3H]-cAMP addition measured after 20 mins by scintillation proximity assay. The method, boiled down:
as §1

For experiment [6], the species on record is Homo sapiens. As to the kind of experiment: Selectivity ratio of IC50 for recombinant human PDE3A to IC50 for recombinant human PDE10A.
For experiment [7], the species on record is Homo sapiens. The experiment can be described thus: Selectivity ratio of IC50 for recombinant human PDE3B to IC50 for recombinant human PDE10A.
Experiment [8] is filed under the species Homo sapiens. As to the kind of experiment: Selectivity ratio of IC50 for recombinant human PDE4A to IC50 for recombinant human PDE10A.
For experiment [9], the species on record is Homo sapiens. The experiment can be described thus: Selectivity ratio of IC50 for recombinant human PDE4B to IC50 for recombinant human PDE10A.

The record followed here is ChEMBL document CHEMBL3627597, “Synthesis of Fluorine-Containing Phosphodiesterase 10A (PDE10A) Inhibitors and the In Vivo Evaluation of F-18 Labeled PDE10A PET Tracers in Rodent and Nonhuman Primate” (J Med Chem, 2015).

One may read the IC50 as the midpoint of a concentration-inhibition curve.

Chain of cGMP-inhibited 3',5'-cyclic phosphodiesterase 3A (Q14432 whole entry): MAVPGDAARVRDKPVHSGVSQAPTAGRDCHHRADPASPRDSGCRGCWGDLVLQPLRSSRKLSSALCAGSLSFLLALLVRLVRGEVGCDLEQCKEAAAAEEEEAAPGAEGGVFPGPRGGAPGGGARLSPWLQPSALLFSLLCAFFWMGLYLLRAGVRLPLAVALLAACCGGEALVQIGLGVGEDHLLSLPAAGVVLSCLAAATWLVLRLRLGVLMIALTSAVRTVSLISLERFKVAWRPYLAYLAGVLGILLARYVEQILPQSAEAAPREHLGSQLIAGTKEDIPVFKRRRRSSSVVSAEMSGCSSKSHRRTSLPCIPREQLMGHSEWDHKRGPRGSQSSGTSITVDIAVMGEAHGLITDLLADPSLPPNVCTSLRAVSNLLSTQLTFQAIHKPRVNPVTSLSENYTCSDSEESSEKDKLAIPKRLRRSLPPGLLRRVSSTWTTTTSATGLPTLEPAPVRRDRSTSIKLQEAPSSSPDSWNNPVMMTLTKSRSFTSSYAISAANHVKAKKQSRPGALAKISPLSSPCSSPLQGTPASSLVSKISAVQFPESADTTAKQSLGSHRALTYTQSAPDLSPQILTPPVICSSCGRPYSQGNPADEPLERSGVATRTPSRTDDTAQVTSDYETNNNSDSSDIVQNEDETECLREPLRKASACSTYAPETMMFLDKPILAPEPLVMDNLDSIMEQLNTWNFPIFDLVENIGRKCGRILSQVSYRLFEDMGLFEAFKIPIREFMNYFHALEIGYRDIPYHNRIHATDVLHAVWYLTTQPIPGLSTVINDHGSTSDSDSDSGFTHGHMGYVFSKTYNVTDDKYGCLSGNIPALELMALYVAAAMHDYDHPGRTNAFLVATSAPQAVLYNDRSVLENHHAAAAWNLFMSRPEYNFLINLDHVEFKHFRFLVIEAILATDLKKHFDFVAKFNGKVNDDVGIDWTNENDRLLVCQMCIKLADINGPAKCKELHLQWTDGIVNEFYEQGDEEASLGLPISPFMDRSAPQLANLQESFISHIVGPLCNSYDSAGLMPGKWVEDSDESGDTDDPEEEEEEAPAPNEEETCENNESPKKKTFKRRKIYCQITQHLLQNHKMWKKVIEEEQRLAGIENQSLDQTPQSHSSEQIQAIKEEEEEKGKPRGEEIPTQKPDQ
Chain of cAMP and cAMP-inhibited cGMP 3',5'-cyclic phosphodiesterase 10A (Q9Y233 whole entry): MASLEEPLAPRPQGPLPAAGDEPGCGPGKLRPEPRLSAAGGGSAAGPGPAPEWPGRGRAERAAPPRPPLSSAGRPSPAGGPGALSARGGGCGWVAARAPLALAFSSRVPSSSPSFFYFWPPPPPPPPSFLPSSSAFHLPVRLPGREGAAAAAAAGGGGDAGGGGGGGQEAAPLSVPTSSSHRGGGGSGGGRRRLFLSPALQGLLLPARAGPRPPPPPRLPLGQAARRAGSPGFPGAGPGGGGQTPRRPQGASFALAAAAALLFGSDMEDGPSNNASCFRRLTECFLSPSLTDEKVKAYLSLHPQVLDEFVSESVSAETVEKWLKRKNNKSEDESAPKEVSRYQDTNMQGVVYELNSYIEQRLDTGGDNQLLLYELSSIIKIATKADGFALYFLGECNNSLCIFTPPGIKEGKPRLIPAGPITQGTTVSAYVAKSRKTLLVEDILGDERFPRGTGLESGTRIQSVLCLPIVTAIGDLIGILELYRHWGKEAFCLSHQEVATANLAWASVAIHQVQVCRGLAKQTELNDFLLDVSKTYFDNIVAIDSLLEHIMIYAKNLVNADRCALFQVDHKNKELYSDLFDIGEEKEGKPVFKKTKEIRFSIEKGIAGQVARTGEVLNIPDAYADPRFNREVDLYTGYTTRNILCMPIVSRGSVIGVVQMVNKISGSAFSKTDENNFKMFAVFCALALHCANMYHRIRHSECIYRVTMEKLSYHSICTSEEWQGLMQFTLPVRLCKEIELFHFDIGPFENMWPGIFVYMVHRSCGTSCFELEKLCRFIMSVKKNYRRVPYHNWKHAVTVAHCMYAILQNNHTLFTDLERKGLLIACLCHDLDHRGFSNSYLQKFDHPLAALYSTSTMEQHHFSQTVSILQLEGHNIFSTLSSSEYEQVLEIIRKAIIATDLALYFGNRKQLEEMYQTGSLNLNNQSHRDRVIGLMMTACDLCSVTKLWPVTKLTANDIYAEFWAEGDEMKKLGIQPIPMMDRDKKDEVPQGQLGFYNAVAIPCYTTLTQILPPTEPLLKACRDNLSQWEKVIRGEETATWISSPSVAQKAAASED
Chain of 3',5'-cyclic-AMP phosphodiesterase 4A (P27815 whole entry): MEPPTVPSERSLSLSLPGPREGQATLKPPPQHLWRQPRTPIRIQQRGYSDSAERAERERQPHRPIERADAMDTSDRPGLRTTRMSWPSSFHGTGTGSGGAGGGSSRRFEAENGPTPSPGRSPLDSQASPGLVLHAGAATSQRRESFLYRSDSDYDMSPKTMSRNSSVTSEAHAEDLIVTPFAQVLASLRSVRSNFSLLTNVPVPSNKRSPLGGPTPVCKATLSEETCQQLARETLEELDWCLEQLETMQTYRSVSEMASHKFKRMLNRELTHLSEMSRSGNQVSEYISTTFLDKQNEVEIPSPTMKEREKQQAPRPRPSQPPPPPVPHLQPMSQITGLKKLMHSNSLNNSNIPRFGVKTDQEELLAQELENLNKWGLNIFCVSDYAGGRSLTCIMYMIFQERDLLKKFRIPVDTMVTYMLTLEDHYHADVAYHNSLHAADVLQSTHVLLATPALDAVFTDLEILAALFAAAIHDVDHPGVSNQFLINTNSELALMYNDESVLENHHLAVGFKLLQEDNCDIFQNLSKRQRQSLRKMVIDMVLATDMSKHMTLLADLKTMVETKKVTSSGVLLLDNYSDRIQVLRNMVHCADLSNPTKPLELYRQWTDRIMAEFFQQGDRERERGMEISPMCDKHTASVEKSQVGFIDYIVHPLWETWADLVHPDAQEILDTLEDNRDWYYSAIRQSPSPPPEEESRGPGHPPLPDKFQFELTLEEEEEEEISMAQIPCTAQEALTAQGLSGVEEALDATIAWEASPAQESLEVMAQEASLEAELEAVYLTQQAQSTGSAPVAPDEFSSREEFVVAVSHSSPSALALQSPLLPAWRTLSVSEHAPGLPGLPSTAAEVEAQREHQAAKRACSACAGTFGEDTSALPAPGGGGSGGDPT
Chain of cGMP-inhibited 3',5'-cyclic phosphodiesterase 3B (Q13370 whole entry): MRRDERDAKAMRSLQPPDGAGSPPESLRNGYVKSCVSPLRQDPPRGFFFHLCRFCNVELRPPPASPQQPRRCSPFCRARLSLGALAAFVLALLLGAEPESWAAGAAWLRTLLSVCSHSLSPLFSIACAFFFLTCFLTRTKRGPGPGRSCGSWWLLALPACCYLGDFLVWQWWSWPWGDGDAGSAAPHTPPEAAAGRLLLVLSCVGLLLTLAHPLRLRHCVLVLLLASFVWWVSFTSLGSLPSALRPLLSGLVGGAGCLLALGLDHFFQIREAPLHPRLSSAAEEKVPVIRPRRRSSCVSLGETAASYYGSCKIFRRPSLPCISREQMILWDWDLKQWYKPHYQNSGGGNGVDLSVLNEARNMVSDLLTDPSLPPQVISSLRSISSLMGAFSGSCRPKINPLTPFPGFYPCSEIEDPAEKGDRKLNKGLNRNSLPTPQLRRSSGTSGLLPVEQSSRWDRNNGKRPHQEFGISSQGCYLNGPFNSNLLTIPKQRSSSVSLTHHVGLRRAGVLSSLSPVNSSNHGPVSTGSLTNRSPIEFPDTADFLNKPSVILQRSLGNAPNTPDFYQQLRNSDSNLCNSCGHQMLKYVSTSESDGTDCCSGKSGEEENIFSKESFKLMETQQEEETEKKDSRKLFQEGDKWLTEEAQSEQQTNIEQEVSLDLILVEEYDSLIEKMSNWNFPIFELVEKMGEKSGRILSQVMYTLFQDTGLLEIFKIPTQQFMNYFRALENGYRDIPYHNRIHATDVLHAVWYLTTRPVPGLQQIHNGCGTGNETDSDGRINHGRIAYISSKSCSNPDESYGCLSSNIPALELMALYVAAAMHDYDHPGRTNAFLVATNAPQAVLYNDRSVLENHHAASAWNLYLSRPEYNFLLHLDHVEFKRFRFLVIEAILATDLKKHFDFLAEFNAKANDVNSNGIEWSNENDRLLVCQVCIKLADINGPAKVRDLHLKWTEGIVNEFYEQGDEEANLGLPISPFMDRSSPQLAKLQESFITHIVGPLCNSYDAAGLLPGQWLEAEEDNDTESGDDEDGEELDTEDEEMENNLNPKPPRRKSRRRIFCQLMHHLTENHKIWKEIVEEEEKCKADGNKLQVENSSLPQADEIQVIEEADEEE
Chain of 3',5'-cyclic-AMP phosphodiesterase 4B (Q07343 whole entry): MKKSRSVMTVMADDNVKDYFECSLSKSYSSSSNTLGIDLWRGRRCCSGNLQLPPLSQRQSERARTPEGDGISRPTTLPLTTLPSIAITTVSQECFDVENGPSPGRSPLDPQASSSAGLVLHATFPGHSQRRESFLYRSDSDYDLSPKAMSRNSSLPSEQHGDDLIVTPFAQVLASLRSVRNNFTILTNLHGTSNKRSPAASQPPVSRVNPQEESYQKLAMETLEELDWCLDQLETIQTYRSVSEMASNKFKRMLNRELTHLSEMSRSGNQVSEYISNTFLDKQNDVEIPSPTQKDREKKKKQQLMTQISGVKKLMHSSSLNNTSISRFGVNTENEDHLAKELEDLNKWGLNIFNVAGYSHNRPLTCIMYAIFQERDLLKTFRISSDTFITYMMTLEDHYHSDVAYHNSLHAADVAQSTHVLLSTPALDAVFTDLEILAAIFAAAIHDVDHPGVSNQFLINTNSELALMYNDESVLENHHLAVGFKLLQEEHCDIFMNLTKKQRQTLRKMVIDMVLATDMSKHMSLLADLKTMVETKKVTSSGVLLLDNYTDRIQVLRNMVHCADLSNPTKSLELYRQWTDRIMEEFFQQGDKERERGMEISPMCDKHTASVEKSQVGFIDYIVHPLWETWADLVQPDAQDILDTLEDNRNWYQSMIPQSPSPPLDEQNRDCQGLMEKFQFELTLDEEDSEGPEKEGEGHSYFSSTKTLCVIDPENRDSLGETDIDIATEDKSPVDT

`Cn1cc(-c2ccncc2)c(-c2ccc(OCc3cc(OCCF)c4ccccc4n3)cc2)n1`: the 50% inhibitory concentration (IC50) in experiment [1] was 0.32 nM; in experiment [2], 29.5 µM; in [3], 7.76 µM; in experiment [4] it was 1.01 µM; in experiment [5], 1770 nM. Also, the Ratio IC50 in the experiment listed under Homo sapiens [6], in the experiment listed under Homo sapiens [7], in the experiment listed under Homo sapiens [8] and in the experiment filed under Homo sapiens [9] was over 210 throughout.
`Cn1ncc(-c2ccncc2)c1-c1ccc(OCc2cc(NCCF)c3ccccc3n2)cc1`: the IC50 in [1] was found to be 0.37 nM; in experiment [2], 78.8 µM; in [3] it was 38.3 µM; in experiment [4], 12.4 µM; in experiment [5], 1590 nM. For the same molecule, the Ratio IC50 in the experiment filed under Homo sapiens [6], in the experiment filed under Homo sapiens [7], in the experiment filed under Homo sapiens [8] and in the experiment listed under Homo sapiens [9] was over 210 each time.
In the case of `Cn1cc(-c2ccncc2)c(-c2ccc(OCc3cc(OCCOCCOCCF)c4ccccc4n3)cc2)n1`, the IC50 was 0.24 nM in experiment [1]; 116 µM in experiment [2]; 61.9 µM in experiment [3]; 1.57 µM in experiment [4]; 1580 nM in experiment [5]. Further, the Ratio IC50 in the experiment listed under Homo sapiens [6], in the experiment listed under Homo sapiens [7], in the experiment filed under Homo sapiens [8] and in the experiment filed under Homo sapiens [9] was over 210 in each case.
On to `Cn1cc(-c2ccncc2)c(-c2ccc(OCc3cc(OCCOCCF)c4ccccc4n3)cc2)n1`, for which the IC50 came to 0.27 nM in [1]; 22.9 µM in [2]; 16.2 µM in [3]; 1.44 µM in experiment [4]; 900 nM in experiment [5]. Also, the Ratio IC50 in the experiment listed under Homo sapiens [6], in the experiment filed under Homo sapiens [7], in the experiment listed under Homo sapiens [8] and in the experiment filed under Homo sapiens [9] was over 210 each time.
Consider `Cn1cc(-c2ccncc2)c(-c2ccc(OCc3ccc4cc(OCCF)ccc4n3)cc2)n1`, for which the IC50 in [1] turned out to be 33.5 nM. Also, the Ratio IC50 in the experiment listed under Homo sapiens [6], in the experiment listed under Homo sapiens [7], in the experiment filed under Homo sapiens [8] and in the experiment filed under Homo sapiens [9] was over 210 each time.
Turning to `Cn1ncc(-c2ccncc2)c1-c1ccc(OCc2cc(OCCF)c3ccccc3n2)cc1`, the IC50 was determined as 1.16 nM in experiment [1]; 3.77 µM in experiment [2]; 5.61 µM in experiment [3]; 3.72 µM in experiment [4]; 1020 nM in [5]. The Ratio IC50 in the experiment listed under Homo sapiens [6], in the experiment listed under Homo sapiens [7], in the experiment listed under Homo sapiens [8] and in the experiment filed under Homo sapiens [9] was over 210 each time.
For `Cn1cc(-c2ccncc2)c(-c2ccc(OCc3cc(NCCF)c4ccccc4n3)cc2)n1`, the IC50 in [1] worked out at 0.52 nM; in experiment [2] it was 3.74 µM; in experiment [3] it was 3.48 µM; in [4] it was 5.97 µM; in [5] it was 4800 nM. The Ratio IC50 in the experiment listed under Homo sapiens [6], in the experiment listed under Homo sapiens [7], in the experiment filed under Homo sapiens [8] and in the experiment listed under Homo sapiens [9] was over 210 in each case.
`Cn1cc(-c2ccncc2)c(-c2ccc(OCc3nc4ccccc4cc3OCCF)cc2)n1`: the IC50 in experiment [1] worked out at 0.26 nM; in experiment [2] it was 25.9 µM; in [3], 19.9 µM; in experiment [4], 1.76 µM; in experiment [5], 1040 nM. The Ratio IC50 in the experiment filed under Homo sapiens [6], in the experiment filed under Homo sapiens [7], in the experiment listed under Homo sapiens [8] and in the experiment filed under Homo sapiens [9] was over 210 in each case.
For the molecule `Cn1ncc(-c2ccncc2)c1-c1ccc(OCc2cc(OCCOCCOCCF)c3ccccc3n2)cc1`, the IC50 in experiment [1] stood at 0.47 nM; in [2] it was 62.2 µM; in experiment [3], 51.8 µM; in [4], 8.36 µM; in experiment [5], 7310 nM. For the same molecule, the Ratio IC50 in the experiment filed under Homo sapiens [6], in the experiment filed under Homo sapiens [7], in the experiment filed under Homo sapiens [8] and in the experiment listed under Homo sapiens [9] was over 210 throughout.
In the case of `Cn1cc(-c2ccncc2)c(-c2ccc(OCc3cc(CCCF)c4ccccc4n3)cc2)n1`, the IC50 in experiment [1] worked out at 1.8 nM; in experiment [2] it was 21.9 µM; in experiment [3], 19.1 µM; in experiment [4], 0.46 µM; in experiment [5] it was 380 nM. Besides, the Ratio IC50 in the experiment filed under Homo sapiens [6], in the experiment filed under Homo sapiens [7], in the experiment listed under Homo sapiens [8] and in the experiment filed under Homo sapiens [9] was over 210 in each case.
Consider `Cn1cc(-c2ccncc2)c(-c2ccc(OCc3cc(-n4cc(CCF)nn4)c4ccccc4n3)cc2)n1`, for which the IC50 in [1] was 3.07 nM; in [2], 4.51 µM; in experiment [3], 3.56 µM; in [4] it was 1.57 µM; in experiment [5], 18300 nM. Besides, the Ratio IC50 in the experiment filed under Homo sapiens [6], in the experiment listed under Homo sapiens [7], in the experiment listed under Homo sapiens [8] and in the experiment listed under Homo sapiens [9] was over 210 in each case.
In the case of `Cn1ncc(-c2ccncc2)c1-c1ccc(OCc2ccc3cc(F)ccc3n2)cc1`, the IC50 in experiment [1] was 0.76 nM; in experiment [2] it was 111 µM; in experiment [3], 151 µM; in [4] it was 9.73 µM; in [5], 760 nM. Besides, the Ratio IC50 in the experiment filed under Homo sapiens [6], in the experiment filed under Homo sapiens [7], in the experiment filed under Homo sapiens [8] and in the experiment filed under Homo sapiens [9] was over 210 throughout.
As for `Cn1ncc(-c2ccncc2)c1-c1ccc(OCc2cc(OCCOCCOCCOCCF)c3ccccc3n2)cc1`, the IC50 in [1] worked out at 0.3 nM; in experiment [2], 58.7 µM; in [3], 28.1 µM; in [4] it was 15 µM; in experiment [5], 1730 nM. Further, the Ratio IC50 in the experiment listed under Homo sapiens [6], in the experiment filed under Homo sapiens [7], in the experiment listed under Homo sapiens [8] and in the experiment listed under Homo sapiens [9] was over 210 each time.
Regarding `Cn1ncc(-c2ccncc2)c1-c1ccc(OCc2cc(COCCF)c3ccccc3n2)cc1`, the IC50 is 1.12 nM in experiment [1]; 306 µM in [2]; over 1000 µM in experiment [3]; 4.77 µM in [4]; 4240 nM in experiment [5]. Moreover, the Ratio IC50 in the experiment listed under Homo sapiens [6], in the experiment filed under Homo sapiens [7], in the experiment listed under Homo sapiens [8] and in the experiment listed under Homo sapiens [9] was over 210 each time.
Regarding `Cn1cc(-c2ccncc2)c(-c2ccc(OCc3ccc4cc(CF)ccc4n3)cc2)n1`, the IC50 in experiment [1] was over 76 nM. Moreover, the Ratio IC50 in the experiment filed under Homo sapiens [6], in the experiment filed under Homo sapiens [7], in the experiment listed under Homo sapiens [8] and in the experiment listed under Homo sapiens [9] was over 210 in each case.
Consider `Cn1cc(-c2ccncc2)c(-c2ccc(OCc3cc(CF)c4ccccc4n3)cc2)n1`, for which the IC50 in experiment [1] stood at 0.68 nM; in [2] it was 7.71 µM; in experiment [3] it was 5.68 µM; in experiment [4], 4.09 µM; in experiment [5] it was 3800 nM. Further, the Ratio IC50 in the experiment filed under Homo sapiens [6], in the experiment listed under Homo sapiens [7], in the experiment filed under Homo sapiens [8] and in the experiment filed under Homo sapiens [9] was over 210 each time.
With `Cn1cc(-c2ccncc2)c(-c2ccc(OCc3cc(COCCF)c4ccccc4n3)cc2)n1`, the IC50 is 0.65 nM in [1]; 4.07 µM in [2]; 4.55 µM in experiment [3]; 2.22 µM in experiment [4]; 1770 nM in [5]. In addition, the Ratio IC50 in the experiment listed under Homo sapiens [6], in the experiment listed under Homo sapiens [7], in the experiment filed under Homo sapiens [8] and in the experiment listed under Homo sapiens [9] was over 210 in each case.
With `Cn1ncc(-c2ccncc2)c1-c1ccc(OCc2cc(OCCOCCF)c3ccccc3n2)cc1`, the 50% inhibitory concentration (IC50) in [1] stood at 0.36 nM; in [2] it was 66.4 µM; in [3] it was 50.1 µM; in experiment [4], 12.3 µM; in experiment [5], 11600 nM. Besides, the Ratio IC50 in the experiment listed under Homo sapiens [6], in the experiment listed under Homo sapiens [7], in the experiment filed under Homo sapiens [8] and in the experiment filed under Homo sapiens [9] was over 210 throughout.
As for `Cn1cc(-c2ccncc2)c(-c2ccc(OCc3cc(F)c4ccccc4n3)cc2)n1`, the IC50 in [1] came out at 0.71 nM; in [2], 199 µM; in [3], 103 µM; in [4] it was 8.35 µM; in experiment [5], 6420 nM. Besides, the Ratio IC50 in the experiment filed under Homo sapiens [6], in the experiment filed under Homo sapiens [7], in the experiment listed under Homo sapiens [8] and in the experiment filed under Homo sapiens [9] was over 210 throughout.
In the case of `Cn1cc(-c2ccncc2)c(-c2ccc(OCc3ccc4cc(F)ccc4n3)cc2)n1`, the concentration for half-maximal inhibition (IC50) in experiment [1] worked out at 0.29 nM; in experiment [2] it was 38.5 µM; in experiment [3] it was 23.9 µM; in [4], 2.33 µM; in experiment [5], 2550 nM. The Ratio IC50 in the experiment listed under Homo sapiens [6], in the experiment filed under Homo sapiens [7], in the experiment listed under Homo sapiens [8] and in the experiment filed under Homo sapiens [9] was over 210 each time.
Consider `Cn1cc(-c2ccncc2)c(-c2ccc(OCc3cc(OCCOCCOCCOCCF)c4ccccc4n3)cc2)n1`, for which the IC50 worked out at 0.33 nM in experiment [1]; 144 µM in experiment [2]; 29.6 µM in experiment [3]; 9.89 µM in [4]; 10300 nM in experiment [5]. For the same molecule, the Ratio IC50 in the experiment listed under Homo sapiens [6], in the experiment filed under Homo sapiens [7], in the experiment listed under Homo sapiens [8] and in the experiment filed under Homo sapiens [9] was over 210 each time.
